The list is not random: actives were taken first. Their share in the collection is about 2%.
M18AAP inhibitor – PfM18AAP inhibitors, malaria aminopeptidase, primary screen, biochemical, QFRET, recombinant enzyme | H-Glu-NHMec fluorogenic cleavage | inhibition, % at 7.35 µM | hit rate 1.2% among 290,000;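 active = inhibition above the campaign mean inhibition over all tested compounds plus 3 SD, cut at about 28% in these data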;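 note: 0% = plate median of test compound wells and 100% = 2 mM ZnCl2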
TNF death inh – inhibitors of TNF-alpha triggered necroptosis, primary screen, cell-based, Jurkat FADD-/-, single concentration | Jurkat FADD-/- TNF necroptosis rescue, ATP luminescence, 24 h; 0 = TNF only, 100 = no-TNF cells | activation (protection from cell death), % at 10 µM | hit rate 0.068% among 220,000;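 active = activation, meaning protection from cell death, of at least 50% relative to plate controls; inactive = activation below 50%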;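 note: necroptosis triggered by 40 ng/mL TNF-alpha added together with compound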
L929 necroptosis – inhibitors of zVAD-triggered necroptosis, primary screen, L929 cells. L929 zVAD necroptosis rescue, ATP luminescence, 24 h; with zVAD 60 µM. AID 1377, 2008. viability rescue, % at 10 µM. hit rate 0.38% among 220,000;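 active = activation, scaled between plate controls, above about 75%, limit read from the data; inactive = activation under that limit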;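 note: 0% = zVAD with DMSO and 100% = DMSO alone without zVAD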
RBBP9 inhibitor – human RBBP9 inhibitors, primary screen, biochemical, fluorescence polarization, FP-Rh probe, HTS; Serine hydrolase RBBP9 (Homo sapiens), O75884; recombinant RBBP9; inhibition, % at 7.94 µM; hit rate 0.2% among 220,000; AID 1515, 2009;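 active = inhibition above the campaign mean of all tested compounds plus 3 SD, cut at about 14% in these data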;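 note: plate controls were DMSO wells with RBBP9 for no effect and wells lacking RBBP9 protein for full effect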
Target sequence (O75884 whole entry, looked up): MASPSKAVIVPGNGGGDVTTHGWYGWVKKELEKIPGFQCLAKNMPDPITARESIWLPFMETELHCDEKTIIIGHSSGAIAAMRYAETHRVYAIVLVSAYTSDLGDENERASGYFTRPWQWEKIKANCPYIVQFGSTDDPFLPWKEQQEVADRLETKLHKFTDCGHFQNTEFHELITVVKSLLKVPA
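Measured by – fluorescence polarization · Test system – RBBP9 protein · Input – 2.5 µM RBBP9 dispensing solution, before mixing · Measure – percent inhibition from mP, scaled between DMSO and no-protein wells · Benchmarks – DMSO-treated enzyme wells and wells lacking RBBP9 · Times – preincubation 30 min plus labeling 45 min at 25 °C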
Lipid droplet – inhibitors of hepatocyte lipid droplet formation, primary screen, imaging, high-throughput imaging, BODIPY stain; hit rate 0.4% among 240,000; inhibition, % at 6.5 µM; AML12 mouse hepatocytes, oleate lipid droplets;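 active = lipid droplet intensity inhibited by at least 50%, with more than 500 cells counted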
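Material – mouse AML12 hepatocyte cell line, fixed after treatment · Compound dosing – one dose, 6.5 µM compound · Times – compound with oleate, overnight · Measured by – Image-based BODIPY and DAPI two-channel analysis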
Tb hexokinase – Trypanosoma brucei hexokinase 1 inhibitors, primary screen, biochemical, G6PDH-coupled NADH absorbance, MLSCN library. hexokinase 1 [Trypanosoma brucei]. recombinant TbHK1, G6PDH-coupled NADH A340. inhibition, % at 10 µM. hit rate 0.11% among 220,000;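 active = inhibition of 50% or more in the single-dose primary screen; inactive = inhibition below 50%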
The depositor's hits bear a star; nt = not tested or not shown.

SMILES	M18AAP inhibitor	TNF death inh	L929 necroptosis	RBBP9 inhibitor	Lipid droplet	Tb hexokinase
Cc1ccc(C(=O)NC(=S)NNC(=O)COc2ccccc2C)cc1	4	-1	1	3	14	6
O=C(Nc1nccs1)c1cc2c(s1)CCCCC2	1	52*	7	3	5	-17
O=c1c(O)c(-c2ccc(O)cc2O)oc2cc(O)cc(O)c12	30*	1	3	-6	-8	10
C/C(=N\NC(=O)CC#N)C1COc2ccccc2O1 (stereo unspecified)	29*	0	3	-10	6	-5
COc1ccc(C2CN=NC2C(=O)c2ccccc2)cc1 (stereo unspecified)	0	79*	0	-1	-1	-19
COc1ccc(NC(=S)Nc2ccc3snnc3c2)cc1	30*	3	13	-2	-3	4
Cc1cc(C)c2sc(NNC(=O)c3ccc(S(=O)(=O)N4CCc5ccccc5C4)cc3)nc2c1	23	-21	nt	5	-54	-7
Cn1c(SCc2n[nH]c(=S)n2-c2ccccc2)nnc1-c1ccccc1	30*	0	0	1	3	1
Cc1cc(-c2nnc(SCC(=O)Nc3nc(-c4ccccc4)cs3)o2)no1	30*	-6	0	-5	0	1
O=C(O)CC(NC(=O)C12CC3CC(CC(C3)C1)C2)c1ccc(F)cc1 (stereo unspecified)	-11	nt	nt	nt	-6	nt
Cc1sc(NC(=O)c2ccccc2)c(C(=O)c2ccccc2)c1C	32*	3	1	-5	11	1
CC1(C)Oc2ccc3ccc(=O)oc3c2-c2cn[nH]c21	-1	-7	75*	-10	21	-20
CCC(Sc1nc2ccncc2[nH]1)C(=O)Nc1cc(Cl)ccc1C (stereo unspecified)	4	nt	nt	nt	0	nt
Cc1ccc(O)c(N/C=C/C(=O)c2ccc(F)cc2)c1	28*	nt	nt	nt	-13	nt
FC(F)(F)c1ccccc1/C=N/n1c(COc2ccccc2)n[nH]c1=S	28*	nt	nt	nt	-5	nt
CCn1cc(C(=O)O)c(=O)c2cc(F)c(N3CCN(S(=O)(=O)c4ccc(NC(=O)OC)cc4)CC3)cc21	-3	3	1	-3	-1	-14
CC(C)NCC(O)c1ccc(NS(C)(=O)=O)cc1 (stereo unspecified)	1	nt	nt	-7	5	nt
COc1ccc2c(c1)C(=NN)c1cc(OC)ccc1-2	3	2	1	-6	nt	-9
O=c1cnnc(N/N=C/c2cccs2)[nH]1	30*	1	0	2	15	-51
Cc1cc(C)c2c(=O)n(CC(=O)NC3CCCC3)sc2n1	56*	-7	1	-20	1	-6
CC(C)C(=O)NC(c1ccco1)c1ccc2cccnc2c1O (stereo unspecified)	30*	-21	4	-2	nt	16
COc1cc(OC)c(C2CC(=O)N3CN(c4ccccc4C)CSC3=C2C#N)cc1OC (stereo unspecified)	43*	-2	3	1	-14	-18
Cc1cccc(C)c1OCC(=O)Nc1ncn[nH]1	29*	-2	0	-10	5	-3
CN(C)c1nc(=NCc2ccco2)ss1	47*	-18	-1	3	2	-7
COc1ccc(Br)cc1C1Nc2cccc3cccc(c23)N1	33*	nt	nt	nt	-2	nt
Cc1cc(C)c(O)c(NC(=S)NC(=O)Cc2ccccc2)c1	5	nt	nt	nt	-12	nt
Cc1cccc(C(=O)NC(=S)NNC(=O)c2ccccc2Cl)c1	29*	-6	1	-2	-4	-2
CCOc1ccccc1N(C)C(=O)CCS(=O)(=O)c1ccc2c(c1)NC(=O)CO2	-5	nt	nt	nt	-2	nt
O=C(NNc1ccc(C2CCCCC2)cc1)C(O)(c1ccccc1)c1cccs1 (stereo unspecified)	2	-8	0	1	nt	2
S=C(Nc1ccc(Br)cc1Cl)N1CCN(c2ccccn2)CC1	5	nt	nt	nt	-1	nt

High-throughput results (PubChem BioAssay)
